Assay [1] has as its target T1, Serine/threonine-protein kinase Chk1 (Homo sapiens, UniProt O14757).
T1 sequence (O14757 whole entry): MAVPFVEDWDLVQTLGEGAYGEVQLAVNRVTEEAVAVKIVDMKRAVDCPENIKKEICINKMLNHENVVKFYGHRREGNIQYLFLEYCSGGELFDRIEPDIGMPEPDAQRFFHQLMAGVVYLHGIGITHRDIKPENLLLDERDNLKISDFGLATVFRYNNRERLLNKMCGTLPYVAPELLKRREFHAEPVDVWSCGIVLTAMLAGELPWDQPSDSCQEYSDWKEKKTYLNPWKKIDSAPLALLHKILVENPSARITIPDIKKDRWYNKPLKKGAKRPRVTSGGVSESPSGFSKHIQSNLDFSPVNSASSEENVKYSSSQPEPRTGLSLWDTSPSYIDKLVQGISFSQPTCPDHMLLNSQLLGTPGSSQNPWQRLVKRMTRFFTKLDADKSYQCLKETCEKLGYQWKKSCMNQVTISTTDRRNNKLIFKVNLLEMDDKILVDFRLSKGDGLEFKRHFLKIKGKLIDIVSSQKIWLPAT
As to the kind of experiment: Inhibition of Chek1.

The test system of a further assay is NCI-H1299. Description: Release of NCI-H1299 cells from DNA damage-induced cell cycle arrest by CEA. Format: functional, cell-based. Conditions: Homo sapiens. A digest of the protocol:
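NCI-H1299 lung carcinoma cells were arrested by 16 h camptothecin treatment, then exposed to inhibitor for a further 8 h. Escape into mitosis was read as mitosis-specific nucleolin phosphorylation in an antibody-coated bead-based assay. EC50 came from a 10-point half-log dilution series, averaged over tetraplicate determinations.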

For assay [2], the target named is Cyclin-dependent kinase 7 (Homo sapiens, UniProt P50613). As to the kind of experiment: Inhibition of Cdk7.
Chain of Cyclin-dependent kinase 7 (P50613 whole entry): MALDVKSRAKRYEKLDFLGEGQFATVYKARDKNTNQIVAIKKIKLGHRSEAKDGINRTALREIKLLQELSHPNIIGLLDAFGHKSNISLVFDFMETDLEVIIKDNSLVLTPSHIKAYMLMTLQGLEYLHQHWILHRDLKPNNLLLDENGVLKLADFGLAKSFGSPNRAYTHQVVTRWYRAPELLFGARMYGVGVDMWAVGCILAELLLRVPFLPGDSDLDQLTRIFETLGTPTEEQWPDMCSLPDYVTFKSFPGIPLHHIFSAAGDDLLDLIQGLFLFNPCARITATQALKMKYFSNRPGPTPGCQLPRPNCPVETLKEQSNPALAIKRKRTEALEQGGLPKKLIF
The target of assay [3] is T1, Serine/threonine-protein kinase Chk1. As to the kind of experiment: Inhibition of autophosphorylation of Chek1 in NCI-H1299 cells. It counts as functional, cell-based. The gist of the method:
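Cyto-blot of Chek1 autophosphorylation with phospho-S296 Chek1 antibody in NCI-H1299 lung carcinoma cells. Cells incubated with inhibitor 2 h, then camptothecin added for a further 4 h. Cellular assay ATP 2.0 mM. 10-point, 3-fold dilution series. IC50 averaged over triplicate determinations.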

Another assay is filed under the species Homo sapiens. As to the kind of experiment: Selectivity for Chek1 over Cdk7.

Where only a bound is given, the exact number is not on record here.

As to `CC(=O)N1CCN(Cc2ccc3[nH]c(-c4n[nH]c5cc(C#N)ccc45)cc3c2)CC1`, the IC50 (usually the midpoint of a concentration-inhibition curve) in assay [1] is 17 nM; in the assay on NCI-H1299 it was more than 10000 nM; in assay [2] it was 39 nM; in assay [3] it was 1000 nM.
Consider `NCc1nn[nH]c1-c1ccc2c(-c3cc4cc(CN5CCC(F)CC5)ccc4[nH]3)n[nH]c2c1`, for which the concentration for half-maximal inhibition (IC50) in assay [1] was determined as 0.11 nM; in assay [2], 300 nM. For the same compound, the concentration giving a half-maximal response (EC50) (usually the concentration that produces a half-maximal response) with NCI-H1299 came out at 610 nM.
In assay [1], `CC(=O)N1CCN(Cc2ccc3[nH]c(-c4n[nH]c5cc(Cl)ccc45)cc3c2)CC1` returned an IC50 of 120 nM.
With `Cn1cc(-c2ccc3c(-c4cc5cc(CN6CCOCC6)ccc5[nH]4)n[nH]c3c2)cn1`, in assay [1], half-maximal inhibition (IC50) was put at 530 nM.
Take `c1ccc(-c2ccc3c(-c4cc5cc(CN6CCCCC6)ccc5[nH]4)n[nH]c3c2)cc1`: the values for the half-maximal inhibitory concentration (IC50) in assay [1] and in assay [2] were 45 nM and 7000 nM, respectively. Also, the Ratio IC50 in the assay filed under Homo sapiens came to 160. Moreover, in the assay on NCI-H1299, the midpoint of the response, the EC50, lay at 5000 nM.
On to `OCc1nn[nH]c1-c1ccc2c(-c3cc4cc(CN5CCC(F)CC5)ccc4[nH]3)n[nH]c2c1`, for which the IC50 in assay [1] was 0.3 nM; in assay [2], 180 nM. Besides, a half-maximal effect in the assay on NCI-H1299 (EC50) was put at 340 nM.
Turning to `N#Cc1ccc2c(-c3cc4cc(CN5CCOCC5)ccc4[nH]3)n[nH]c2c1`, in assay [1], the half-inhibitory concentration (IC50) worked out at 30 nM. In the assay with NCI-H1299, this compound displayed a half-maximal effective concentration (EC50) of more than 50000 nM.
As for `Cc1cnnn1-c1ccc2c(-c3cc4cc(CN5CCCCC5)ccc4[nH]3)n[nH]c2c1`, the half-maximal inhibitory concentration (IC50) in assay [1] worked out at 30 nM; in assay [2], 420 nM. Besides, the Ratio IC50 in the assay listed under Homo sapiens was 14. This compound also came in with a 50% effective concentration (EC50) in the assay on NCI-H1299 of 1400 nM.
Regarding `CN(C)C(=O)c1ccc2c(-c3cc4cc(CN5CCOCC5)ccc4[nH]3)n[nH]c2c1`, the figures for the IC50 in assay [1] and in assay [2] were 80 nM and more than 100000 nM, respectively. In addition, a half-maximal effect in the assay on NCI-H1299 (EC50) was put at 4000 nM.
The like results for `CNC(=O)c1ccc2c(-c3cc4cc(CN5CCOCC5)ccc4[nH]3)n[nH]c2c1` were, in that order, 13 nM, 4900 nM and 650 nM.
Consider `c1cnn(-c2ccc3c(-c4cc5cc(CN6CCCCC6)ccc5[nH]4)n[nH]c3c2)n1`, for which the IC50 in assay [1] was 34 nM; in assay [2], 480 nM. Besides, the Ratio IC50 in the assay listed under Homo sapiens came out at 14. This compound registered an EC50 in the assay on NCI-H1299 of 4500 nM.
In assay [1], `CC(=O)N1CCN(Cc2ccc3[nH]c(-c4n[nH]c5ccccc45)cc3c2)CC1` had an IC50 of 640 nM.
`c1cn(-c2ccc3c(-c4cc5cc(CN6CCCCC6)ccc5[nH]4)n[nH]c3c2)nn1`: the IC50 in assay [1] stood at 2.6 nM; in assay [2], 57 nM. Also, in the assay filed under Homo sapiens, the Ratio IC50 worked out at 22. Further, the half-maximal effective concentration (EC50) with NCI-H1299 was 350 nM.
For the compound `COC(=O)c1ccc2c(-c3cc4cc(CN5CCOCC5)ccc4[nH]3)n[nH]c2c1`, the half-inhibitory concentration (IC50) in assay [1] was determined as 62 nM; in assay [2], 6500 nM. In the assay on NCI-H1299, this compound displayed a 50% effective concentration (EC50) of 1930 nM.
Consider `c1cc(-c2ccc3c(-c4cc5cc(CN6CCOCC6)ccc5[nH]4)n[nH]c3c2)[nH]n1`, for which the IC50 in assay [1] was found to be 59 nM; in assay [2] it was 34 nM. In addition, in the assay listed under Homo sapiens, the Ratio IC50 is 0.58. Also, the EC50 in the assay with NCI-H1299 was more than 50000 nM.
Regarding `c1ccc2[nH]c(-c3n[nH]c4cc(-c5nnn[nH]5)ccc34)cc2c1`, the figures for the IC50 (in assay [1]; in the assay on NCI-H1299; in assay [3]) were 27 nM, more than 10000 nM and more than 10000 nM, respectively.
On to `NC(=O)c1ccc2c(-c3cc4cc(CN5CCOCC5)ccc4[nH]3)n[nH]c2c1`, for which the half-maximal inhibitory concentration (IC50) in assay [1] was 12 nM; in assay [2], 1300 nM. Besides, the EC50 in the assay on NCI-H1299 was determined as 980 nM.
For `c1cc2[nH]c(-c3n[nH]c4cc(-c5cn[nH]c5)ccc34)cc2cc1CN1CCOCC1` the same measures were 10 nM, 25 nM and more than 50000 nM.
With `OCc1n[nH]nc1-c1ccc2c(-c3cc4cc(CN5CCCCC5)ccc4[nH]3)n[nH]c2c1`, in the assay listed under Homo sapiens, the Ratio IC50 was 190. The compound further showed an EC50 in the assay on NCI-H1299 of 690 nM. The compound further displayed an IC50 in assay [2] of 56 nM.
On to `COc1cc(-c2ccc3c(-c4cc5cc(CN6CCCCC6)ccc5[nH]4)n[nH]c3c2)ccc1O`, for which the values for the IC50 in assay [1] and in assay [2] were 0.25 nM and 310 nM, respectively. Also, the response in the assay on NCI-H1299 was half-maximal at 92 nM (EC50).
For the compound `c1cnn(-c2ccc3c(-c4cc5cc(CN6CCCCC6)ccc5[nH]4)n[nH]c3c2)c1`, the IC50 is 110 nM in assay [1] and 2300 nM in assay [2]. The Ratio IC50 in the assay listed under Homo sapiens is 22. The same compound registered an EC50 in the assay with NCI-H1299 of more than 10000 nM.
With `CC(=O)N1CCN(Cc2ccc3[nH]c(-c4n[nH]c5cc(-c6nnn[nH]6)ccc45)cc3c2)CC1`, the 50% inhibitory concentration (IC50) was 2.3 nM in assay [1], more than 10000 nM in the assay on NCI-H1299 and more than 10000 nM in assay [3].
For the compound `c1cc2[nH]c(-c3n[nH]c4cc(-c5cnsc5)ccc34)cc2cc1CN1CCCCC1`, the half-maximal inhibitory concentration (IC50) in assay [1] turned out to be 12 nM; in assay [2] it was 18 nM. Further, in the assay listed under Homo sapiens, the Ratio IC50 was 1.5. Moreover, in the assay with NCI-H1299, the half-maximal effective concentration (EC50) was more than 10000 nM.
As for `c1csc(-c2ccc3c(-c4cc5cc(CN6CCCCC6)ccc5[nH]4)n[nH]c3c2)n1`, the half-inhibitory concentration (IC50) in assay [1] is 48 nM; in assay [2], 4000 nM. The Ratio IC50 in the assay filed under Homo sapiens worked out at 83. This compound gave an EC50 in the assay on NCI-H1299 of 2000 nM.

Source of the values: ChEMBL document CHEMBL1139742, “3-(Indol-2-yl)indazoles as Chek1 kinase inhibitors: Optimization of potency and selectivity via substitution at C6” (Bioorg Med Chem Lett, 2006).
